# Screening results as filed in PubChem.
# Shown are actives, neighbours in structure and some others; about 6.4% of the full set was active somewhere.
# NR3A LBD binder: NR3A (human) ligand-binding domain modulation. NR3A LBD differential scanning fluorimetry, Tm shift; 0% = protein alone, 100% = glycine-bound protein. Tm shift relative to glycine control, % at 25 µM. 340,000 compounds, 2.5% hits;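 active = melting temperature shift of at least 10% of the positive control shift, at one fixed dose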
# CHOP inhibitor: blocks CHOP induction under ER stress; CHO-K1 CHOP-promoter luciferase, tunicamycin-induced, 15-18 h; inhibition, % at 10 µM; 220,000 compounds, 3.8% hits; AID 2732;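 active = compounds that reduced the stress-induced luciferase reporter signal by more than about 70% of percent inhibition, limit read from the data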;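 also: 0% = tunicamycin plus vehicle and 100% = wells without tunicamycin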
# MPTP block: inhibitors of mitochondrial permeability transition pore; isolated mouse mitochondria, Ca2+ swelling absorbance, 30 min; inhibition, % at 10 µM; 360,000 compounds, 1.4% hits; AID 602449;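 active = inhibition of 50% or more, scaled per plate between neutral and stimulator controls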;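 also: 0% = DMSO wells given calcium and 100% = 1 mM EGTA wells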
# EBV gp42 block: EBV gp42 inhibition | AID 1085 | Q1HVG2 | Fluorescence polarization binding assay, mP read-out | 220,000 compounds, 0.42% hits | inhibition, % (tested at 21.74 µM); in the data active = inhibition above about 50%
# Target sequence (Q1HVG2 whole entry, looked up): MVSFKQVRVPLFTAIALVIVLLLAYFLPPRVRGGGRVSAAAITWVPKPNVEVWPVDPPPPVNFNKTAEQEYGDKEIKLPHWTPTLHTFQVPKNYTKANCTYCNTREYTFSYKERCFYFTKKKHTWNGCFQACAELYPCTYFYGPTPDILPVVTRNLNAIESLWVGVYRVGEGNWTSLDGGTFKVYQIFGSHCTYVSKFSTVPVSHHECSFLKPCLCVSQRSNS
# WT yeast gro inh: growth inhibition of WT yeast, mitochondrial fusion screen. 190,000 compounds, 2.1% hits. inhibition, % at 10 µM. mitochondrial fusion phenotypic screen, WT strain; in the data active = inhibition above about 58%; tested in S. cerevisiae
# Tb MetRS inh: Trypanosoma brucei MetRS inhibition | 360,000 compounds, 0.4% hits | inhibition, % at 11.9 µM | purified T. brucei MetRS, ATP depletion, Kinase-Glo luminescence;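 active = inhibition above a per-plate cutoff of the control wells' mean inhibition plus 3 SD, cut at about 5.5% in these data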;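 also: 0% = DMSO wells median and 100% = median of wells with control inhibitor compound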
#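 Material: parasite MetRS enzyme / Replication: singlicate, one well per compound / Signal: luminescence of leftover ATP / Schedule: 2 h aminoacylation at 25 °C after 15 min preincubation / Medium: HEPES-MgCl2-KCl buffer plus DTT, spermine, BSA, pyrophosphatase / Doses: 11.9 µM single point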
# * = called active by the depositor; x = not tested or not shown.
SMILES,NR3A LBD binder,CHOP inhibitor,MPTP block,EBV gp42 block,WT yeast gro inh,Tb MetRS inh
Nc1nnc(CSCc2ccccc2Cl)s1,1.5,-5.3,2.4,-5.5,x,-0.6
COCn1ccnc1C(=O)c1ccco1,x,x,0.3,x,x,0.2
COc1ccc(CN(C)C[C@H]2Oc3c(NC(=O)Nc4ccccc4)cccc3C(=O)N([C@H](C)CO)C[C@@H]2C)cc1,-2.1,x,-1.4,x,x,-0.2
COc1cc(/C=C(\C#N)C(=O)c2ccc(O)c(O)c2)cc(I)c1O,1.6,85.7*,2.8,x,x,1.8
OC1CCCN(c2c3c(nc4cc(-c5cccc(F)c5)nn24)CCCC3)C1 (stereo not drawn),-0.1,6.4,1.5,1.4,69.4*,-0.9
CC(C)CCNC(=O)C(=O)NCCC1=CCCCC1,-1.1,29.1,1.2,-12.5,0.0,0.3
COc1cccc(NC(=O)c2cccc(Cl)c2)c1,28.3*,x,-0.5,x,x,-0.3
CCOC(=O)N1CCN(c2c(N3CCN(c4ccc(OC)cc4)CC3)c(=O)c2=O)CC1,0.8,-12.7,-0.2,-17.0,-2.9,-0.5
CC(C)CN(CC(C)C)CC(O)COc1ccccc1Br (stereo not drawn),-2.6,84.7*,2.3,-4.1,3.1,-0.4
Cc1cc(C)n2nc(SCc3ccccc3C(=O)O)nc2n1,0.9,x,0.0,x,x,-0.4
FC(F)Oc1ccccc1NC(=S)Nc1cccnc1,-1.9,23.4,2.2,-17.6,4.6,0.9
S=C(Nc1ccc(Cl)c(Cl)c1)N1CCN(c2ccccn2)CC1,11.0*,x,1.4,x,x,-1.3
O=C(/C=C/c1ccco1)NC(=S)Nc1cc(-c2nc3ccccc3s2)ccc1Cl,17.8*,-4.5,1.4,-17.0,10.0,0.5
COc1ccc(Cc2nnc(Nc3ccccc3OC)[nH]c2=O)cc1,-1.5,1.2,0.3,-18.5,-2.8,0.4
Cn1c(=O)c([N+](=O)[O-])c(-n2cnc3ccccc32)c2ccccc21,2.9,73.7*,4.3,3.6,x,0.4
N#CCCSc1nc(N2CCOCC2)c2c(c1C#N)CCCC2,0.3,35.4,1.1,0.5,6.8,-0.6
Cc1ccc(CNC(=O)COc2ccc(S(=O)(=O)N3CCOCC3)cc2)cc1,10.1*,x,-3.1,x,x,-0.5
COc1cccc(NC(=O)c2ccc3c(c2)OCCO3)c1,12.5*,x,-0.1,x,x,-0.1
CCOc1ccc(OCCSc2nnnn2C2CCCCC2)cc1,9.4,79.8*,0.8,-15.8,22.8,-1.0
O=C(Nc1ccc(N=Nc2ccccc2)cc1)c1cccc(Cl)c1,25.6*,42.6,19.2,-15.4,7.5,-0.4
CC(C)n1c(SCC(=O)Nc2ccc3c(c2)OCO3)nc2c1c(=O)n(C)c(=O)n2C,-0.9,4.0,1.7,-8.8,42.0,-0.1
COc1ccc(-c2csc3ncnc(Cl)c23)cc1,-2.7,2.0,-0.2,-1.2,-10.7,0.3
CCOC(=O)/C(C#N)=C/c1cn(CCC(=O)O)nc1-c1cccc(Br)c1,-2.1,6.5,0.0,0.5,1.0,-0.3
CN(CC(=O)Nc1ccccc1C(F)(F)F)C(=O)CSCc1ccc(Cl)c(Cl)c1,-2.2,x,-1.1,x,x,-0.3
COc1ccc(-c2csc(NC(=S)NC(=O)/C=C/c3ccco3)n2)cc1Br,21.0*,29.6,0.8,-13.1,x,-0.3
SMILES,NR3A LBD binder,CHOP inhibitor,MPTP block,EBV gp42 block,WT yeast gro inh,Tb MetRS inh
O=C(Nc1nc(-c2ccccc2)ns1)c1cccs1,18.9*,-26.4,7.3,-1.5,-0.8,0.2
Cc1ccc(-n2c(=O)[nH]c3c(C(N)=O)nc(CC(C)C)nc32)cc1,-1.9,49.4,-2.2,-7.2,3.5,-0.5
COc1cccc(N2CCN(CC(=O)Nc3ccc(SC(F)F)cc3)CC2)c1,-8.8,15.1,1.5,1.2,63.0*,-0.4
CCC(c1nnnn1C(C)(C)CC)N(CCCN1CCOCC1)Cc1cc2cccc(C)c2[nH]c1=O (stereo not drawn),-1.1,11.3,-1.2,-10.2,1.1,-0.1
CC(C)NS(=O)(=O)c1ccc(OCC(=O)N2CCc3ccccc3C2)cc1,-0.5,74.3*,0.1,-13.0,-5.9,-0.5
CCOc1cc(C=O)cc(N=Nc2cccc([N+](=O)[O-])c2)c1O,-11.4,x,5.6,x,x,0.1
CCc1nc(NCCC(C)C)c2nnn(Cc3ccccc3)c2n1,0.0,x,0.5,x,x,-0.2
Cc1ccc(C(=O)NC(=C(Cl)Cl)S(=O)(=O)c2ccc(Cl)cc2)cc1,-1.9,78.0*,0.9,-8.9,14.9,-1.4
CC(=O)Nc1ccc(Nc2ccc([N+](=O)[O-])cn2)cc1,11.3*,x,0.2,x,x,0.2
CCOc1ccc(OCCCC(=O)NCCc2ccc(OC)cc2)cc1,33.9*,x,-0.6,x,x,-0.3
O=C1C(C=NCCCN2CCOCC2)=C(O)c2ccccc21,0.0,-24.1,0.6,1.6,0.4,0.0
Cc1[nH]c(=O)[nH]c(=O)c1CSCC(=O)OCC(=O)Nc1ccccn1,-2.1,-12.8,0.7,51.2*,x,0.6
CC(C)S(=O)(=O)NC(=O)C1(C)CCN1C(=O)Cc1ccccc1Cl (stereo not drawn),x,x,0.6,x,x,-0.1
Cc1cccc(N2C(=O)C(Oc3ccc(Cl)cc3Cl)C2C=O)c1C (stereo not drawn),-2.9,18.3,9.7,0.4,75.4*,-0.7
Cc1ccc(-n2c(SCC(=O)NCc3ccco3)nc3c(sc4ccccc43)c2=O)cc1,10.2*,-36.7,2.6,-21.4,-5.7,-0.7
Cc1c(NC(=O)C2CCN(S(=O)(=O)c3ccc(Cl)cc3)CC2)c(=O)n(-c2ccccc2)n1C,12.7*,6.5,1.1,-13.1,-13.6,-0.6
COC(=O)c1cccc(NC(=O)CSc2nnc(COc3ccc(C#N)cc3)n2-c2ccccc2)c1,-4.1,31.3,2.4,4.3,-4.0,-1.0
COc1cccc(Cn2nnc(C(=O)NCCc3ccc(Cl)cc3)c2N)c1,3.0,46.0,-0.1,14.2,21.5,-0.2
OC(COCC1COc2ccccc2O1)CN1CCCCC1 (stereo not drawn),1.0,1.7,2.0,-2.5,15.6,-0.3
O=S(=O)(c1ccc(Cl)cc1)N1CCN(Cc2c[nH]c3ccccc23)CC1,-6.5,71.0*,-3.4,5.7,8.3,3.2
COC(=O)c1cccc(-c2ccc(/C=N/N3C(=O)C4C5C=CC(C6CC56)C4C3=O)o2)c1 (stereo not drawn),-0.5,4.9,-1.1,-23.2,2.0,-2.1
CC(=O)Nc1nc(C)c(-c2csc(Nc3ccccn3)n2)s1,21.8*,50.4,1.5,-1.6,22.1,-0.3
CCc1ccc(NC(=O)N(Cc2ccco2)C(C)c2cccs2)cc1 (stereo not drawn),1.7,2.4,1.6,3.5,1.8,-1.9
COC1(C)CC2C(CC1OC(=O)c1cc([N+](=O)[O-])cc([N+](=O)[O-])c1)C2(C)C (stereo not drawn),1.6,22.5,1.2,0.8,75.7*,0.8
CCN1CCN(C(=S)NC(=O)/C=C/c2cccs2)CC1,0.2,1.7,-4.7,5.9,-1.7,-0.4
